MEKK2wt PB1 HTS – raises or lowers MEK5 binding to wildtype human MEKK2 PB1 domain. Q9Y2U5. bead flow cytometry, Alexa488-MEK5 binding to MEKK2 WT; actives lie on both sides. binding response (% of control), % at 10 µM. 1.1% of 290,000 active. AID 1531; in the data active = binding response below about 67% or above about 130%
MEKK2mut PB1 HTS – signal of MEK5 binding to mutant human MEKK2 PB1 domain; bead flow cytometry, Alexa488-MEK5 binding to MEKK2 mutant; percent response, % at 10 µM; 0.35% of 290,000 active; in the data active = percent response above about 24%, passing the limit was not always enough
Lipid droplet – modulators of hepatic lipid droplet formation. AML12 mouse hepatocytes, oleate lipid droplets, BODIPY imaging. inhibition, % at 6.5 µM. 0.4% of 240,000 active. AID 1656;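 active = lipid droplet intensity inhibited by at least 50%, with more than 500 cells counted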
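material = mouse AML12 hepatocyte cell line, fixed after treatment | also added = 100 µM oleic acid challenge | doses = compound at 6.5 µM only | schedule = overnight exposure | technique = Image-based BODIPY and DAPI two-channel analysis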
MEKK3 PB1 HTS – MEKK3-MEK5 PB1 interaction, increase or decrease. Q99759. bead-based flow cytometry, Alexa488-MEK5 binding to MEKK3; actives lie on both sides; 0 = blocked by unlabeled MEK5, 100 = vehicle. binding response (% of control), % at 10 µM. 1.4% of 290,000 active. AID 1529;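 active = binding response more than 3 SD above or below the average of its plate-row segment, actives on both sides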;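 note: Alexa488 bead fluorescence after subtracting the streptavidin-only scavenger bead signal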
Target sequence (Q99759 whole entry, looked up): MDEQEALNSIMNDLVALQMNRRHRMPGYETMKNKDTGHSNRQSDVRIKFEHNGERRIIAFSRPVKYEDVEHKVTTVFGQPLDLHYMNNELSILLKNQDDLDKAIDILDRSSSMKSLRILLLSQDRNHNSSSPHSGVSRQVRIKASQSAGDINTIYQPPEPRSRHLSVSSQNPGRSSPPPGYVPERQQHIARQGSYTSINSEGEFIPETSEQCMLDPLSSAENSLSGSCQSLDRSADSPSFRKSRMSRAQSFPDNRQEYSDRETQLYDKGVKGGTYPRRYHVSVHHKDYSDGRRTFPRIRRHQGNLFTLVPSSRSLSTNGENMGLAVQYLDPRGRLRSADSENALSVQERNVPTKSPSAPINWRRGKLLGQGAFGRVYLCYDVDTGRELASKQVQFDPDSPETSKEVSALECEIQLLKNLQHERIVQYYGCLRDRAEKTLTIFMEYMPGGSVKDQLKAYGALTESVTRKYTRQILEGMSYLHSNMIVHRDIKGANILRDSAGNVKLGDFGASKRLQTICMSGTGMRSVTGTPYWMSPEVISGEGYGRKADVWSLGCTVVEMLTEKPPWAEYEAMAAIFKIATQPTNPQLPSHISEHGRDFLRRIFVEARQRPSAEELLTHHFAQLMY
MEKK2wt confirm – raises or lowers MEK5 binding to wildtype human MEKK2, retest. 2.4% of 5,900 active. binding response (% of control), % at 10 µM. shares compounds with MEKK3 PB1 HTS. bead flow cytometry, Alexa488-MEK5 binding to MEKK2 WT; actives lie on both sides; in the data active = binding response below about 16% or above about 210%; inactive = in between
MEKK2mut-MEK5 – signal of MEK5 binding to mutant human MEKK2, retest. shares compounds with MEKK3 PB1 HTS. bead flow cytometry, Alexa488-MEK5 binding to MEKK2 mutant. percent response, % at 10 µM. 2% of 5,900 active. AID 1893; in the data active = percent response mostly above about 71%, no sharp cut-off; inactive = mostly below about 38%;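 note: higher means compound restores mutant binding toward wildtype level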
MEKK3-MEK5 inh – MEKK3-MEK5 PB1 inhibition, single concentration confirmation | shares compounds with MEKK3 PB1 HTS | bead flow cytometry, Alexa488-MEK5 binding to MEKK3; hits give low values | binding response (% of control), % at 10 µM | 1.8% of 5,900 active;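 active = binding response below 72% of control, or above a set upper limit, though filed actives all read lower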;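 note: lower values mean stronger disruption of MEK5 binding to MEKK3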
Each line names hits and unclear results; the compound was inactive in the other large screens (follow-up assays come after a bar, where shown); [ ] = remark or other dose. Rows were chosen to be rich in hits. Some 2.6% of all compounds tested hit in one or more screens of this group.

Fc1ccccc1Cn1c2[n+](c3ccc(C(F)(F)F)cc31)CCCCC2	none
CC1CN(c2ccccc2)NC1=O (stereo not drawn)	none
CN1CCN(c2ncnc3c2[nH]c2ccc(F)cc23)CC1	none
CC1C(=O)C(C)C(c2ccccc2F)NC1c1ccccc1F (stereo not drawn)	none
C#CCOCCOCCOCCNc1nc(N2CCN(C(=O)[C@H]([C@@H](C)CC)n3cc([C@@H](N)CO)nn3)CC2)nc(N2CCN(C(=O)[C@H](CCCCN)n3cc([C@@H](N)C(C)CC)nn3)CC2)n1 (stereo partly drawn)	none
CNc1ccc(OC(F)F)cc1C(=O)c1ccccc1	MEKK2wt PB1 HTS -2.0[inhibitor], MEKK3 PB1 HTS 1.0[inhibitor] (no result: Lipid droplet) | MEKK2wt confirm inactive | MEKK2mut-MEK5 inactive | MEKK3-MEK5 inh inactive
O=S1(=O)N=C(N(Cc2cccs2)c2ccc(O)cc2)c2ccccc21	none
COc1cc(/C=N/NS(=O)(=O)c2ccc(C(C)(C)C)cc2)cc([N+](=O)[O-])c1O	MEKK2wt PB1 HTS 48[inhibitor] | MEKK2wt confirm inactive | MEKK2mut-MEK5 inactive | MEKK3-MEK5 inh inactive
O=c1[nH]c(SCc2ccccc2[N+](=O)[O-])nc2nc[nH]c12	MEKK3 PB1 HTS 45[inhibitor] | MEKK2wt confirm inactive | MEKK2mut-MEK5 inactive | MEKK3-MEK5 inh inactive
COc1ccccc1OCCNc1cc(N2CCCCC2)ccc1[N+](=O)[O-]	none
CCCCCc1cc(=O)oc2c(C(CCN3CCN(c4ccccc4)CC3)c3ccc(N(C)C)cc3)c(OC)cc(OC)c12 (stereo not drawn)	none
Cc1ccc[n+](CC(=O)Nc2c(Cl)cc(Cl)cc2Cl)c1	MEKK3 PB1 HTS 68.0[inhibitor] | MEKK2wt confirm inactive | MEKK2mut-MEK5 inactive | MEKK3-MEK5 inh inactive
COc1cc(/C=N/NS(=O)(=O)c2ccc(C)c([N+](=O)[O-])c2)cc([N+](=O)[O-])c1O	none
Cc1cc(C(=O)C(=O)NC(C)C)c(C)n1-c1ccc([N+](=O)[O-])cc1	MEKK3 PB1 HTS 80.0[inhibitor] (no result: Lipid droplet) | MEKK2wt confirm inactive | MEKK2mut-MEK5 inactive | MEKK3-MEK5 inh inactive
CCCOc1ccc(NC(=O)CC2C(=O)N(CC)C(=S)N2CCCN2CCN(Cc3ccccc3)CC2)cc1 (stereo not drawn)	MEKK2wt PB1 HTS 155 | MEKK2wt confirm inactive | MEKK2mut-MEK5 inactive | MEKK3-MEK5 inh inactive
CC1(OC(=O)CCc2ccccc2)C(=O)C=C2C=C(c3ccc(C#N)cc3)N(C3CC3)C=C2C1=O (stereo not drawn)	MEKK2wt PB1 HTS 140.0 | MEKK2wt confirm inactive | MEKK2mut-MEK5 inactive | MEKK3-MEK5 inh inactive
CN(Cc1ccc2ccccc2c1)C(=O)c1ccc(C(F)(F)F)cc1	none
CC(C)(C)c1ccc(/C=C/C(=O)N2CCOCC2)cc1	MEKK3 PB1 HTS 134.0 | MEKK2wt confirm inactive | MEKK2mut-MEK5 inactive | MEKK3-MEK5 inh inactive
O=C1C2C3C=CC(C3)C2C(=O)N1CCCCCCN1C(=O)C2C3C=CC(C3)C2C1=O (stereo not drawn)	none
COc1ccc(COc2cc(-c3cccc(OC)c3)nc3ccc(NC(=O)c4ccc(C)cc4)cc23)cc1	MEKK2wt PB1 HTS 1.0[inhibitor], MEKK3 PB1 HTS 1.0[inhibitor] | MEKK2wt confirm inactive | MEKK2mut-MEK5 inactive | MEKK3-MEK5 inh inactive
Cc1nc2cccc(C)n2c(=O)c1Cl	none
Cc1ccc2c(c1)N(C(C)C(=O)NCc1ccc3c(c1)OCO3)C(=O)CO2 (stereo not drawn)	MEKK2wt PB1 HTS 29[inhibitor], MEKK3 PB1 HTS 30[inhibitor] | MEKK2wt confirm inactive | MEKK2mut-MEK5 inactive | MEKK3-MEK5 inh inactive
COc1cc(CN2CCN(CCCc3ccccc3)C(CCO)C2)cc(OC)c1O (stereo not drawn)	none
COc1ccc(/C=C2\Sc3ccc(C(=O)N4CCN(Cc5ccccc5)CC4)cc3N(C)C2=O)cc1OC	none
Cc1cc(C)n2nc(-c3ccsc3-n3c(C)ccc3C)cc2n1	MEKK2wt PB1 HTS 9.0[inhibitor] (no result: Lipid droplet) | MEKK2wt confirm inactive | MEKK2mut-MEK5 inactive | MEKK3-MEK5 inh inactive
CCOc1ccccc1NC1=NCC(=O)N1Cc1ccc(F)cc1	none (no result: Lipid droplet)
Cc1nn(C)cc1C(C(=O)NC1CCCCC1)N(Cc1ccc(F)cc1)C(=O)c1cnccn1 (stereo not drawn)	none
CC(C)OCCCNC(=O)CCSc1ccc(Cl)cc1	none
Cc1cccc(C(=O)Nc2c(C(=O)N(C)C)cnn2-c2ccccc2)c1	none

Source: PubChem BioAssay (several laboratories)
